Test results taken from ChEMBL document CHEMBL1811824, “Synthesis and evaluation of mansonone F derivatives as topoisomerase inhibitors” (Eur J Med Chem, 2011).
Active and inactive are the calls of the source. No cut-off for these calls is given here.

Legend:
[1] = Antitumor against human GLC82 cells assessed as cell survival after 48 hrs by MTT assay; type: functional, cell-based; settings: GLC82, 48 h
Summary of the method: (§1)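 1 × 10^4 cells per well plated and left overnight, then exposed to compound at 0–100 μM for 48 h. Per well, 20 μl of 5 mg/ml MTT added, then incubated 4 h at 37 °C. Untransformed MTT removed, formazan dissolved in DMSO, absorbance read at 570 nm, and IC50 derived. Modified Mosmann method.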

[2] = Antitumor against human CNE2 cells assessed as cell survival after 48 hrs by MTT assay; type: functional, cell-based; settings: CNE-2, 48 h; summary of the method: as §1
[3] = biological target: T1, DNA topoisomerase 1 (Homo sapiens) (UniProt P11387); assay: Inhibition of human topoisomerase 1-mediated relaxation of supercoiled pBR322 DNA at 250 uM after 30 mins by agarose gel electrophoresis
T1 sequence (whole entry): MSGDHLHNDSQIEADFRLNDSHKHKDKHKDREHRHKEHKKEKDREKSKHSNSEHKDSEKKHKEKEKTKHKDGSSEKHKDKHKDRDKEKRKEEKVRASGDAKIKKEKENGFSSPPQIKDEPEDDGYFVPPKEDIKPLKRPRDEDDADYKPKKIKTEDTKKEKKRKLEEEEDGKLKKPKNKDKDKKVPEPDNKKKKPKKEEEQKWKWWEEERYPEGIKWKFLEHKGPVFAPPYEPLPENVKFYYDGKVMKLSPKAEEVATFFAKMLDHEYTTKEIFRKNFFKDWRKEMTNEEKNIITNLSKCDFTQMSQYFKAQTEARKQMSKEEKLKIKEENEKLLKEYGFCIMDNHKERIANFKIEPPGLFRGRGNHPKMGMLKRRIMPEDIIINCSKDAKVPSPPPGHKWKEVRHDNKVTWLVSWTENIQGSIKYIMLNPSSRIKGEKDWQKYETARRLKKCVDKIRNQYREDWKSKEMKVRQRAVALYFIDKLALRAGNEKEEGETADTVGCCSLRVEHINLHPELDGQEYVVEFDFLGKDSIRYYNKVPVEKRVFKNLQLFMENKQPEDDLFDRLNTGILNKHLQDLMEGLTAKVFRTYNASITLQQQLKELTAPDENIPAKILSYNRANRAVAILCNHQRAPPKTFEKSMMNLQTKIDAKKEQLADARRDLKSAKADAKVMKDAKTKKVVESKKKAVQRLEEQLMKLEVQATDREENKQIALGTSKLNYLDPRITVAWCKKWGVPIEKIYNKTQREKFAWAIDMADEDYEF

[4] = biological target: T2, DNA topoisomerase 2-alpha (Homo sapiens, UniProt P11388); assay: Inhibition of human topoisomerase 2 alpha-mediated relaxation of supercoiled pBR322 DNA after 30 mins by agarose gel electrophoresis
Summary of the method: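 Compound added at constant solvent volume. Started with 1 U human topo IIα, 30 min at 37 °C. Stopped with sarkosyl/bromophenol blue/glycerol buffer. Read on 1% agarose TAE gel, ethidium-stained, imaged under UV.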

[5] = biological target: T2, DNA topoisomerase 2-alpha; assay: Ratio IC50 of etoposide to IC50 of compound for human topoisomerase 2 alpha
Summary of the method: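 Human topo IIα relaxation of 0.2 μg pBR322 in Tris pH 8.0 buffer with 5 mM ATP, using 1 U enzyme for 30 min at 37 °C, read on agarose gel.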

[6] = biological target: Telomerase reverse transcriptase (Homo sapiens) (UniProt O14746); assay: Inhibition of telomerase in human K562 cells at 20 uM using telo TAGGG telomerase PCR ELISA; type: cell-based
Summary of the method: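 TRAP-based kit with non-radioactive ELISA read-out, run on K562 human leukemia cells per the manufacturer's instructions.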

[7] = test system: Ehrlich; assay: Inhibition of DNA primase in mouse EAC cells assessed as incorporation of [3H]dATP to […] template at 100 uM after 1 hr by scintillation counting; type: cell-based
Summary of the method: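 DNA primase isolated from Ehrlich ascites carcinoma cells grown in culture.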

T2 sequence (P11388 whole entry): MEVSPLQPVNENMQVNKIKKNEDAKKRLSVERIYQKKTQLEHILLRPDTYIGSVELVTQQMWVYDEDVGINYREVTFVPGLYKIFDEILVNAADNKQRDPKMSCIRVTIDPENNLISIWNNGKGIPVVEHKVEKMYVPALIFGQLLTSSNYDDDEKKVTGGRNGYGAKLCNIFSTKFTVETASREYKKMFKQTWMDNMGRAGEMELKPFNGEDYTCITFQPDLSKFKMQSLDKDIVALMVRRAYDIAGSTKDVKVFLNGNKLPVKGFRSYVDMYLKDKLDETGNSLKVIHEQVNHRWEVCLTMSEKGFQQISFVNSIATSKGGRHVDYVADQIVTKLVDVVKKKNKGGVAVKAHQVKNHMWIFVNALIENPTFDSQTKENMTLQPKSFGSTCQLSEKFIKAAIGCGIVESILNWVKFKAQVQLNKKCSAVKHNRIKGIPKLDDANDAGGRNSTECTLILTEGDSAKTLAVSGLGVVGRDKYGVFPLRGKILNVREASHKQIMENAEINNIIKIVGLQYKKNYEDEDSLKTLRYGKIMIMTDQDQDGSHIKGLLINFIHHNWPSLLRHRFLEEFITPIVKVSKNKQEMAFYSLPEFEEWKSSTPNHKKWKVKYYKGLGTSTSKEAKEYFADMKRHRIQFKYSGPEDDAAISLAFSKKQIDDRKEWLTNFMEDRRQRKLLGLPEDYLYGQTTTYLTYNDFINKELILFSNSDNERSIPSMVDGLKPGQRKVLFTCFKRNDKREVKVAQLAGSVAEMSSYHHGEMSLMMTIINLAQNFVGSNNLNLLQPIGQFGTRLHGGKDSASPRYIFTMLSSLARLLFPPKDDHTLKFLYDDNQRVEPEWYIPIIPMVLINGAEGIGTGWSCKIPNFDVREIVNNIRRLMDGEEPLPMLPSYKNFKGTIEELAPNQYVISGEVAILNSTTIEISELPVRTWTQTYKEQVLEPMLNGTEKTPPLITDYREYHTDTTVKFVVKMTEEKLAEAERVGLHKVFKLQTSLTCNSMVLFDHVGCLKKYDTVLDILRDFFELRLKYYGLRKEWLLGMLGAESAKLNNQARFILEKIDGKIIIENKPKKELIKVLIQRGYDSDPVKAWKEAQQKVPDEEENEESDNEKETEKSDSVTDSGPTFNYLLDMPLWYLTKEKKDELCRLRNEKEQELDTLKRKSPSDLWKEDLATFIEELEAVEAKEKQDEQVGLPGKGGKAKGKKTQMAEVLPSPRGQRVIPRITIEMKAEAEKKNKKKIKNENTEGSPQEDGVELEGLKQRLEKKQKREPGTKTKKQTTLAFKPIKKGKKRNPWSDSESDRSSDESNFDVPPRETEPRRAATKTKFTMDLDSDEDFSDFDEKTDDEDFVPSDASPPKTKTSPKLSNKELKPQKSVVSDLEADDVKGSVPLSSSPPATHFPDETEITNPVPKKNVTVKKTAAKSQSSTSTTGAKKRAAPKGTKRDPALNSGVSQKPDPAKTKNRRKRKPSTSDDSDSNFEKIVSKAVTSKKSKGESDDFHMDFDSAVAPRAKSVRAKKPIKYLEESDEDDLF
Telomerase reverse transcriptase (Homo sapiens), sequence (O14746 whole entry): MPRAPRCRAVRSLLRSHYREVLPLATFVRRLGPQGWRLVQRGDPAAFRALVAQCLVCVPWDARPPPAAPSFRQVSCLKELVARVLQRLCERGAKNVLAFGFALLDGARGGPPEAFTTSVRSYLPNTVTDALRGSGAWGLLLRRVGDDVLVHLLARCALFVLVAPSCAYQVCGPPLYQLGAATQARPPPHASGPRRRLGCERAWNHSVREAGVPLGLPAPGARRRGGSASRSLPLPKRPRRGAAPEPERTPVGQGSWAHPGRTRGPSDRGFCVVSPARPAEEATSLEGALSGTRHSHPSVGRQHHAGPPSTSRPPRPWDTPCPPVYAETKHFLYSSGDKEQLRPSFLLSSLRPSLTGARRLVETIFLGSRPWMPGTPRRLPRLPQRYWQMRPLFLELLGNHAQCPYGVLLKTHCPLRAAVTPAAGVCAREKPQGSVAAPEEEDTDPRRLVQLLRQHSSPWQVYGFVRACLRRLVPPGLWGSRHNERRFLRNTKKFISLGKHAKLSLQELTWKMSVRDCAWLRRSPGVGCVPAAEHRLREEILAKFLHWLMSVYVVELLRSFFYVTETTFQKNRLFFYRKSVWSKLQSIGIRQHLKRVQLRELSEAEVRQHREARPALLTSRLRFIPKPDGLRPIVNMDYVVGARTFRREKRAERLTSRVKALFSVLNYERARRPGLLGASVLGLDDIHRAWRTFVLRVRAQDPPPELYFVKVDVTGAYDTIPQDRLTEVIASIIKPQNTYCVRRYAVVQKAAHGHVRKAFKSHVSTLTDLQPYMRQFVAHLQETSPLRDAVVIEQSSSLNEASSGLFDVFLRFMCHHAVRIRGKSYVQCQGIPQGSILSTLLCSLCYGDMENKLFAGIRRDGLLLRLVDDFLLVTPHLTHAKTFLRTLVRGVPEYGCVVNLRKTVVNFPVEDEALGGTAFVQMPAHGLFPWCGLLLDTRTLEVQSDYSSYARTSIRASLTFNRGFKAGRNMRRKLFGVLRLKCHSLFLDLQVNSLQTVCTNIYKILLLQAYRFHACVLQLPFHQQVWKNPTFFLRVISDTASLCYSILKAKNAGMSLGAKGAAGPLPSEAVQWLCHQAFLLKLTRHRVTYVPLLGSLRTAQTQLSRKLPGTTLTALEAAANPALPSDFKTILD

Row | inhibition [3] | IC50 [4] [µM] | Ratio IC50 [5] | inhibition [6] [%] | SMILES | IC50 [1] [µM] | IC50 [2] [µM] | inhibition [7] [%]
1 |  |  |  |  | O=C1/C(=N\O)C=C2OCCc3cccc1c32 | > 50 | > 50 | 
2 | Active |  |  |  | O=C1C(=O)c2cccc3c2C(=C1Cl)OCC3(O)c1ccc(F)cc1 (stereo unspecified) | 9.74 | 13.5 | 
3 |  |  |  |  | CC(=O)COC1=C(C)C(=O)C(=O)c2ccccc21 | > 50 | > 50 | 
4 | Active |  |  |  | CC1=COC2=C(C)C(=O)C(=O)c3c(C)ccc1c32 [MANSONONE F] | 15.5 | 27.3 | 
5 |  |  |  |  | COc1ccc(C(=O)COC2=C(C)C(=O)C(=O)c3ccccc32)cc1 | 44.3 | 30.4 | 
6 |  |  |  |  | CC1(O)COC2=CC(=O)C(=O)c3cccc1c32 (stereo unspecified) | 19.2 | 17.3 | 
7 |  |  |  |  | c1ccc(-c2nc3cc4c5c(cccc5c3o2)CCO4)cc1 | > 50 | > 50 | 
8 | Active |  |  |  | O=C1C(=O)c2cccc3c2C(=C1Cl)OC=C3c1ccc(F)cc1 | 31.3 | 27.5 | 
9 |  |  |  |  | c1cc2c3c(cc4nccnc4c3c1)OCC2 | > 50 | > 50 | 
10 | Active |  |  |  | CC1(O)COC2=C(Cl)C(=O)C(=O)c3cccc1c32 (stereo unspecified) | 11.3 | 8.12 | 
11 | Active | 1.54 | 39 |  | C=CCC1=COC2=C(Cl)C(=O)C(=O)c3cccc1c32 | 3.77 | 5.2 | 
12 | Active |  |  |  | CCCC1=COC2=C(Cl)C(=O)C(=O)c3cccc1c32 | 2.15 | 3.93 | 
13 | Active |  |  |  | O=C1C=C2OC=C(c3ccccc3)c3cccc(c32)C1=O | 3.68 | 9.19 | 
14 | Active |  |  |  | CCCC1(O)COC2=C(Cl)C(=O)C(=O)c3cccc1c32 (stereo unspecified) | 7.93 | 3.59 | 
15 |  |  |  |  | O=C1C=C2OCCc3cccc(c32)/C1=N/O | 42.8 | 5.7 | 
16 | Active |  |  |  | O=C1C(=O)c2cccc3c2C(=C1Cl)OC=C3Cc1ccccc1 | 21.6 | 21.5 | 
17 | Active |  |  |  | O=C1C(=O)c2cccc3c2C(=C1Cl)OCC3(O)c1ccccc1 (stereo unspecified) | 5.63 | 2.87 | 

Row | inhibition [3] | IC50 [4] [µM] | Ratio IC50 [5] | inhibition [6] [%] | SMILES | IC50 [1] [µM] | IC50 [2] [µM] | inhibition [7] [%]
18 |  |  |  |  | CC1=C(OCC#N)c2ccccc2C(=O)C1=O | 39.2 | 39.5 | 
19 | Active |  |  |  | O=C1C=C2OCC(O)(c3ccccc3)c3cccc(c32)C1=O (stereo unspecified) | 5.33 | 3.18 | 
20 |  |  |  |  | CC[C@@]1(O)C(=O)OCc2c1cc1n(c2=O)Cc2cc3cc(O)ccc3nc2-1 [HYDROXYCAMPTOTHECIN] | 0.23 | 1.04 | 
21 | Active |  |  |  | O=C1C(=O)c2cccc3c2C(=C1Cl)OC=C3c1ccccc1 | 40.2 | 33.3 | 
22 | Active |  |  |  | O=C1C=C2OC=C(c3ccc(F)cc3)c3cccc(c32)C1=O | 3.21 | 16 | 
23 | inactive | 1.88 | 32 | 22 | CC1COC2=CC(=O)C(=O)c3cccc1c32 (stereo unspecified) | 1.77 | 2.05 | 29
24 | Active |  |  |  | O=C1C=C2OCC(O)(c3ccc(F)cc3)c3cccc(c32)C1=O (stereo unspecified) | 6.63 | 9.76 | 
25 | Active |  |  |  | CC1(OC(=O)c2ccccc2)COC2=C(Cl)C(=O)C(=O)c3cccc1c32 (stereo unspecified) | 10.8 | 8.05 | 
26 | Active |  |  |  | O=C1C=C2OC=C(Cc3ccccc3)c3cccc(c32)C1=O | 2.88 | 6.52 | 
27 |  |  |  |  | CC1=C(OCC(=O)c2ccc(Cl)cc2)c2ccccc2C(=O)C1=O | > 50 | 30.4 | 
28 | Active | 4.88 | 12 |  | O=C1C=C2OCC(O)(Cc3ccccc3)c3cccc(c32)C1=O (stereo unspecified) | 3.82 | 4.47 | 
29 | Active |  |  |  | O=C1C(=O)c2cccc3c2C(=C1Cl)OCC3(O)Cc1ccccc1 (stereo unspecified) | 2.75 | 6.34 | 
30 | Active |  |  |  | C=CCC1(O)COC2=C(Cl)C(=O)C(=O)c3cccc1c32 (stereo unspecified) | 5.33 | 3.54 | 
31 |  |  |  |  | C=CCOC1=C(C)C(=O)C(=O)c2ccccc21 | > 50 | > 50 | 
32 |  |  |  |  | O=C1C=C2OCCc3cccc(c32)C1=O | 5.32 | 4.83 | 
33 |  |  |  |  | c1ccc2nc3c(cc4c5c(cccc53)CCO4)nc2c1 | > 50 | > 50 | 
34 |  |  |  |  | CC1=C(OCC(=O)c2ccc(C)c(C)c2)c2ccccc2C(=O)C1=O | > 50 | > 50 | 
